SR-BI uptake up: SR-BI HDL lipid transfer activation; hit rate 0.096% among 320,000; CHO ldlA[mSR-BI] cells, DiI-HDL uptake fluorescence, 3 h; 100 = double the neutral-control signal; activation, % at 12.5 µM; AID 504775;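 active = mean replicate activation of at least 60% and every replicate at or above 60%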
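Assay system: LDL receptor-deficient CHO ldlA cells overexpressing murine SR-BI / Medium: BSA-supplemented, HEPES-buffered Ham's F12, pH 7.4 / Probe or stimulus: DiI-labelled HDL at 10 µg/mL final / Timing: compound with DiI-HDL co-incubation, 3 h at 37 °C / Technique: bottom-read cell fluorescence after medium removal, ex 550/em 595 nm / Measure: HDL uptake via cellular fluorescence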
rRNA inh HTS: selective bacterial rRNA inhibition in E. coli; GFP signal change (wild-type ribosome), % (no concentration beside the values); hit rate 1.6% among 350,000; E. coli WT GFP vs humanized-ribosome RFP mutants, fluorescence, 24 h; stronger effect = lower value; DMSO median 0, no signal -100;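 active = significant combined selectivity score with lowered wild-type GFP, culture density cut under 30%, mutant RFP and density less affected; inactive = any of these conditions unmet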
PvdQ inh: P. aeruginosa PvdQ acylase inhibition | purified PvdQ acylase, fluorescence plate reader | hit rate 0.063% among 340,000 | inhibition, % at 10 µM | AID 488965; in the data active = inhibition above about 30%, passing the limit was not always enough
XiGFP reactiv: reactivates the inactive X chromosome in mouse fibroblasts. XiGFP mouse fibroblasts, % GFP-positive cells imaging, 3 d; cells co-treated with 5-aza-dC sensitizer; scaled so ellipticine positive control = 100%. activation, % at 7.58 µM. hit rate 0.055% among 360,000;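 active = mean normalized replicate activation at least 10% and every replicate at or above 10%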
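System: XiGFP fibroblasts, SV40-immortalized. Medium: DMEM plus 5-aza-dC sensitizer. Doses: single point. Timing: 3 d treatment, 15 min room-temperature fixation. Control set: ellipticine 6 µM.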
dFosB act: enhances mouse delta FosB homodimer DNA binding; purified delta FosB, TAMRA-CDK5 oligo fluorescence polarization; percent of positive-control signal above neutral wells; AID 493131; hit rate 0.99% among 340,000; activation, % at 25 µM; P13346;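 active = mean activation above about 17%, with every replicate also reaching it, limit read from the data, passing the limit was not always enough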
Target sequence (P13346 whole entry, looked up): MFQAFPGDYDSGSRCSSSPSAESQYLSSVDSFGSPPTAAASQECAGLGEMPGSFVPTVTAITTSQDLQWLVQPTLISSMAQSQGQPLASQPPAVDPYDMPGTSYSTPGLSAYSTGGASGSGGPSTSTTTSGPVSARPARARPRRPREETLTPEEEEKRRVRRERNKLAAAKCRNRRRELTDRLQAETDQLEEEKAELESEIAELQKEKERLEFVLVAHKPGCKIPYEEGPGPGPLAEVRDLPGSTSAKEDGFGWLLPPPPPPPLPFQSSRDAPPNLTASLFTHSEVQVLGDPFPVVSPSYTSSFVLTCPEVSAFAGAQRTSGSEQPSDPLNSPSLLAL
SR-BI DiI inh: inhibitors of mouse SR-BI mediated HDL lipid uptake | Q61009 | hit rate 0.96% among 320,000 | ldlA[mSR-BI] CHO cells, DiI-HDL uptake fluorescence, 3 h | inhibition, % at 12.5 µM;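 active = mean replicate inhibition of at least 70% and a set share of replicates each scoring 70 or more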
Each line names hits and unclear results; the compound was inactive in the other large screens. Sampled rows, rich in hits. Any-hit rate of the full collection: about 2.6%.

CC(C)(C)c1ccc(S(=O)(=O)N2CCC(c3nc4ccc(Cl)cc4[nH]3)CC2)cc1	none (no result: XiGFP reactiv)
O=C(NCCc1nc2ccccc2[nH]1)/C(=C/c1ccc(F)cc1)NC(=O)c1ccco1	none
CC(=Cc1ccccc1)C=C1SC(=S)N(CCCC(=O)Nc2ccc(C(=O)O)cc2)C1=O	rRNA inh HTS -23 (no result: SR-BI uptake up, PvdQ inh, dFosB act, SR-BI DiI inh)
CO[C@@H]1CN(C)C(=O)c2ccc(NS(C)(=O)=O)cc2OC[C@H](C)N(C(=O)CN(C)C)C[C@@H]1C	none (no result: SR-BI uptake up, PvdQ inh, dFosB act, SR-BI DiI inh)
COc1ccc(-c2nc(-c3ccc(NC(=O)c4ccc(Br)o4)cc3)no2)cc1OC	SR-BI DiI inh 79 (no result: rRNA inh HTS, XiGFP reactiv)
O=C(Cn1c(=O)n(Cc2ccco2)c(=O)c2ccccc21)Nc1cccc(Cl)c1	dFosB act inconclusive
O=[N+]([O-])c1ccc(-n2nnnc2CN2CCOCC2)cc1	none
CCOC(=O)c1ccc(Nc2ncnc3ccc(C)cc23)cc1	none (no result: rRNA inh HTS, XiGFP reactiv)
FC(F)(F)c1nc(N2CCCC2)ncc1-c1nnnn1-c1ccccc1	none (no result: rRNA inh HTS, XiGFP reactiv)
Cc1csc(-c2nc3ccccc3n2C(C)c2nc3ccccc3[nH]2)c1 (stereo unspecified)	rRNA inh HTS -30 (no result: SR-BI uptake up, PvdQ inh, dFosB act, SR-BI DiI inh)
O=C(O)c1ccc(S(=O)(=O)Nc2ccc(O)c(Sc3nc4ccccc4s3)c2)cc1	rRNA inh HTS -23.4
Cc1nn2c(N3CCN(C)CC3)cc(C(C)(C)C)nc2c1-c1ccccc1	none
CC(C)(C)NC(=S)Nc1cccc(C(F)(F)F)c1	rRNA inh HTS -48
Cc1csc2c(N3CCN(C(=S)Nc4ccc(C(F)(F)F)cc4)CC3)ncnc12	rRNA inh HTS -32
NC(=O)c1c(NC(=O)c2ccc(N3C(=O)CCC3=O)cc2)sc2c1CCCC2	SR-BI DiI inh 75
O=C(CNC(=O)c1cccs1)NCC(=O)OCc1ccccc1Br	none
COc1ccccc1CNC(=O)CCCc1cn(C)c2ccccc12	none
Cn1c(CO)cnc1SCC(=O)c1ccc(F)cc1	none
CC(NCC(=O)Nc1cc(S(=O)(=O)N2CCCCCC2)ccc1Cl)c1ccccc1 (stereo unspecified)	rRNA inh HTS -23
CC(=O)Nc1cccc(NC(=O)c2cc(-c3cccnc3)nc3ccc(Cl)cc23)c1	SR-BI DiI inh 73
OCCNc1nc2nonc2nc1NCCO	none
CCc1ccc(NC(=O)COC(=O)CCCC2=NS(=O)(=O)c3ccccc3N2)cc1	rRNA inh HTS -17.0
O=C(Nc1nnc(-c2ccccn2)o1)c1cccc(Br)c1	none (no result: rRNA inh HTS)
O=C(C[n+]1ccccc1)N/N=C/c1cc(Br)cc(Br)c1O	none (no result: rRNA inh HTS, XiGFP reactiv)
CCN1CCN(c2nc(Nc3ccc(NC(C)=O)cc3)nc(Nc3ccc(NC(C)=O)cc3)n2)CC1	dFosB act 73 (no result: SR-BI uptake up, SR-BI DiI inh)
CNC[C@@H]1Oc2ncc(C#CCC(C)C)cc2C(=O)N([C@H](C)CO)C[C@@H]1C	none (no result: SR-BI uptake up, PvdQ inh, dFosB act, SR-BI DiI inh)
COc1cc2[nH]c(=S)n(Cc3cccs3)c(=O)c2cc1OC	dFosB act 19
COc1cc2nc(Nc3ccc(C)c(C)c3)nc(N)c2cc1OC	rRNA inh HTS -38, dFosB act 105
CC1CCN(c2ccccc2NC(=O)c2ccc(C#N)cc2F)CC1	SR-BI DiI inh 77
COC(=O)c1ccsc1NC(=O)C1COc2ccccc2O1 (stereo unspecified)	rRNA inh HTS -32
CCOCCOC(=O)c1[nH]c2c(c1C)C(=O)CC(c1ccccc1)C2 (stereo unspecified)	none
Cc1ccc(OCC(=O)N2CCN(S(=O)(=O)c3ccccc3)CC2)c([N+](=O)[O-])n1	none (no result: rRNA inh HTS)
Cc1ccc(-c2nn(-c3ccccc3)c3[nH]c(=O)c(CNCc4ccccc4)cc23)cc1	dFosB act 21 (no result: XiGFP reactiv)
Cc1ccc2nc(SCC(=O)NC3CCS(=O)(=O)C3)[nH]c2c1 (stereo unspecified)	none
COc1ccc(OC)c(NC(=O)c2ccc(OCC(=O)N3CCOCC3)c(OC)c2)c1	SR-BI DiI inh 73
Cc1c(Cc2ccccc2)sc(/N=C/c2c(O)ccc3ccccc23)c1C(N)=O	none (no result: rRNA inh HTS, XiGFP reactiv)
CCCNC(=O)N1C[C@@H](C)[C@@H](OC)CN(C)C(=O)c2cc(NC(=O)CCC)ccc2OC[C@@H]1C	none (no result: SR-BI uptake up, PvdQ inh, dFosB act, SR-BI DiI inh)
N#CC1=C(N)Oc2cc3c(cc2C1c1ccc(Cl)cc1)OCO3 (stereo unspecified)	rRNA inh HTS -23 (no result: XiGFP reactiv)
Cc1cc(C)c(C#N)c(SCS(=O)Cc2ccccc2)n1 (stereo unspecified)	none (no result: rRNA inh HTS, XiGFP reactiv)
COc1cc(NC(=O)c2cc3ccccc3cc2OC)ccc1NC(=O)c1cccs1	SR-BI DiI inh 71 (no result: SR-BI uptake up)

Assay outcomes (PubChem)
